# Source: ChEMBL document CHEMBL1151472, “In vitro interactions between tacrolimus and azoles against Candida albicans determined by different methods” (2008)
# Legend:
# Assay type in all cases: functional
# Candida albicans [1] = assay: Antimicrobial activity against azole-resistant Candida albicans isolate CA10 assessed as log reduction in colony count at 1 ug/ml co-treated with calcineurin signaling inhibitor tacrolimus after 48 hrs by XTT assay
# Method in brief: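 Same time-kill setup (10^5 CFU/ml start, azole ± 0.016 μg/ml FK506, 35°C). At each time point, aliquots were mixed 1:1 with XTT (0.5 g/liter in Ringer's lactate) plus 10 μM menadione final. Incubation was in the dark for up to 2 h at 35°C, then formazan was read at 492 nm. OD was converted to CFU via a standard curve (Y = 4.2610x + 4.2087). Triplicate.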
# Candida albicans [2] = assay: Antimicrobial activity against azole-susceptible Candida albicans isolate CA129 co-treated with calcineurin signaling inhibitor tacrolimus after 48 hrs by microdilution checkerboard technique; conditions: isolate CA129, 48 h
# Method in brief: (§1)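 Checkerboard microdilution in MOPS-buffered RPMI 1640 (pH 7.0, 2% dextrose) with 2.5 × 10^3 CFU/ml for 48 h at 35°C. Final FK506 was 0.002–0.125 μg/ml. Azole finals were FLC 0.125–128 μg/ml, and ITR and VRC 0.008–8 μg/ml. MIC80 is an 80% OD492 decrease vs drug-free control. Interaction was scored by FICI (synergy ≤0.5, antagonism >4) and by ΔE from triplicates.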
# Candida albicans [3] = assay: Antimicrobial activity against azole-susceptible Candida albicans isolate CA8 after 48 hrs by broth microdilution method; conditions: isolate CA8, 48 h
# Method in brief: (§2)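 CLSI M27-A2 broth microdilution was run in RPMI 1640 (pH 7.0, 2% dextrose, 0.165 M MOPS). Inoculum was 2.5 × 10^3 CFU/ml, incubated 35°C for 48 h without shaking. Plates were read visually (0–5 scale) and at OD 492 nm. MIC80 = lowest concentration giving an 80% absorbance decrease vs drug-free control. Triplicate.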
# Candida albicans [4] = assay: Antimicrobial activity against azole-susceptible Candida albicans isolate CA14 co-treated with calcineurin signaling inhibitor tacrolimus after 48 hrs by microdilution checkerboard technique; conditions: isolate CA14, 48 h; method in brief: as §1
# Candida albicans [5] = assay: Antimicrobial activity against azole-susceptible Candida albicans isolate CA129 after 48 hrs by broth microdilution method; conditions: isolate CA129, 48 h; method in brief: as §2
# Candida albicans [6] = assay: Antimicrobial activity against azole-resistant Candida albicans isolate CA16 after 48 hrs by broth microdilution method; conditions: isolate CA16, 48 h; method in brief: as §2
# Candida albicans [7] = assay: Antimicrobial activity against azole-susceptible Candida albicans isolate CA14 assessed as log reduction in colony count at 1 ug/ml co-treated with calcineurin signaling inhibitor tacrolimus after 48 hrs by XTT assay
# Method in brief: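 Time-kill assay starting at 10^5 CFU/ml with azole 1 μg/ml plus FK506 0.016 μg/ml at 35°C, with a drug-free control and DMSO <1%. At 48 h, a 100 μl aliquot was mixed with XTT-menadione (XTT 0.5 g/liter in Ringer's lactate, menadione 10 μM final) and incubated in the dark up to 2 h at 35°C. A492 was converted to CFU by standard curve (Y = 4.2610x + 4.2087).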
# Candida albicans [8] = assay: Antimicrobial activity against azole-resistant Candida albicans isolate CA135 cotreated with calcineurin signaling inhibitor Tacrolimus after 48 hrs by microdilution checkerboard technique; conditions: isolate CA135, 48 h; method in brief: as §1
# Candida albicans [9] = assay: Antimicrobial activity against azole-susceptible Candida albicans isolate CA12 co-treated with calcineurin signaling inhibitor tacrolimus after 48 hrs by microdilution checkerboard technique; conditions: isolate CA12, 48 h; method in brief: as §1
# Candida albicans [10] = assay: Antimicrobial activity against azole-susceptible Candida albicans isolate CA12 after 48 hrs by broth microdilution method; conditions: isolate CA12, 48 h; method in brief: as §2
# Candida albicans [11] = assay: Antimicrobial activity against azole-susceptible Candida albicans isolate CA5 co-treated with calcineurin signaling inhibitor tacrolimus after 48 hrs by microdilution checkerboard technique; conditions: isolate CA5, 48 h; method in brief: as §1
# Candida albicans [12] = assay: Antimicrobial activity against azole-resistant Candida albicans isolate CA15 after 48 hrs by broth microdilution method; conditions: isolate CA15, 48 h; method in brief: as §2
# Candida albicans [13] = assay: Antimicrobial activity against azole-susceptible Candida albicans isolate CA8 co-treated with calcineurin signaling inhibitor tacrolimus after 48 hrs by microdilution checkerboard technique; conditions: isolate CA8, 48 h; method in brief: as §1
# Candida albicans [14] = assay: Antimicrobial activity against azole-resistant Candida albicans isolate CA10 after 48 hrs by broth microdilution method; conditions: isolate CA10, 48 h
# Method in brief: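 Broth microdilution per CLSI M27-A2 in RPMI 1640 (pH 7.0, 2% dextrose, 0.165 M MOPS), final inoculum 2.5 × 10^3 CFU/ml; 35°C without shaking for 48 h. Read visually (0–5 scale) and by OD 492 nm; MIC80 = lowest concentration giving 80% drop in absorbance versus drug-free control. Triplicate.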
# Candida albicans [15] = assay: Antimicrobial activity against azole-resistant Candida albicans isolate CA16 cotreated with calcineurin signaling inhibitor Tacrolimus after 48 hrs by microdilution checkerboard technique; conditions: isolate CA16, 48 h; method in brief: as §1
# Candida albicans [16] = assay: Antimicrobial activity against azole-resistant Candida albicans isolate CA10 assessed as log reduction in colony count at 1 ug/ml co-treated with calcineurin signaling inhibitor tacrolimus after 48 hrs by time killing test
# Method in brief: (§3)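 Time-kill was started at 10^5 CFU/ml, with 10 μg/ml FLC or 1 μg/ml ITR or VRC, alone or with 0.016 μg/ml FK506, and DMSO <1%, at 35°C. At 0, 6, 12, 24 and 48 h, aliquots were serially diluted and plated on Sabouraud agar, then counted after 48 h at 35°C. Triplicate means.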
# Candida albicans [17] = assay: Antimicrobial activity against azole-susceptible Candida albicans isolate CA14 assessed as log reduction in colony count at 1 ug/ml co-treated with calcineurin signaling inhibitor tacrolimus after 48 hrs by time killing test; method in brief: as §3
# Candida albicans [18] = assay: Antimicrobial activity against azole-resistant Candida albicans isolate CA10 co-treated with calcineurin signaling inhibitor tacrolimus after 48 hrs by microdilution checkerboard technique; conditions: isolate CA10, 48 h; method in brief: as §1
# Candida albicans [19] = assay: Antimicrobial activity against azole-susceptible Candida albicans isolate CA5 after 48 hrs by broth microdilution method; conditions: isolate CA5, 48 h; method in brief: as §2
# Candida albicans [20] = assay: Antimicrobial activity against azole-resistant Candida albicans isolate CA15 cotreated with calcineurin signaling inhibitor Tacrolimus after 48 hrs by microdilution checkerboard technique; conditions: isolate CA15, 48 h; method in brief: as §1
# Candida albicans [21] = assay: Antimicrobial activity against azole-resistant Candida albicans isolate CA137 after 48 hrs by broth microdilution method; conditions: isolate CA137, 48 h; method in brief: as §2
# Candida albicans [22] = assay: Antimicrobial activity against azole-resistant Candida albicans isolate CA137 cotreated with calcineurin signaling inhibitor Tacrolimus after 48 hrs by microdilution checkerboard technique; conditions: isolate CA137, 48 h; method in brief: as §1
# Candida albicans [23] = assay: Antimicrobial activity against azole-resistant Candida albicans isolate CA135 after 48 hrs by broth microdilution method; conditions: isolate CA135, 48 h; method in brief: as §2
# Candida albicans [24] = assay: Antimicrobial activity against azole-susceptible Candida albicans isolate CA14 after 48 hrs by broth microdilution method; conditions: isolate CA14, 48 h; method in brief: as §2
SMILES,Activity (Candida albicans [1]),MIC (Candida albicans [2]) [µg/mL],MIC (Candida albicans [3]) [µg/mL],MIC (Candida albicans [4]) [µg/mL],MIC (Candida albicans [5]) [µg/mL],MIC (Candida albicans [6]) [µg/mL],MIC (Candida albicans [8]) [µg/mL],MIC (Candida albicans [9]) [µg/mL],MIC (Candida albicans [10]) [µg/mL],MIC (Candida albicans [11]) [µg/mL],MIC (Candida albicans [12]) [µg/mL],MIC (Candida albicans [13]) [µg/mL],MIC (Candida albicans [14]) [µg/mL],MIC (Candida albicans [15]) [µg/mL],Activity (Candida albicans [16]),Activity (Candida albicans [17]),MIC (Candida albicans [18]) [µg/mL],MIC (Candida albicans [19]) [µg/mL],MIC (Candida albicans [20]) [µg/mL],MIC (Candida albicans [21]) [µg/mL],further results
CCC(C)n1ncn(-c2ccc(N3CCN(c4ccc(OCC5COC(Cn6cncn6)(c6ccc(Cl)cc6Cl)O5)cc4)CC3)cc2)c1=O (configuration not stated) [ITRACONAZOLE],2.46,0.031,0.016,0.031,0.063,32,0.016,0.031,0.063,0.031,32,0.008,128,0.016,2.12,2.13,0.031,0.031,0.063,16,Activity (Candida albicans [7]): 1.4; MIC (Candida albicans [22]): 0.063 µg/mL; MIC (Candida albicans [23]): 16 µg/mL; MIC (Candida albicans [24]): 0.063 µg/mL
C[C@@H](c1ncncc1F)[C@](O)(Cn1cncn1)c1ccc(F)cc1F [VORICONAZOLE],2.26,0.008,0.008,0.008,0.016,8,0.016,0.016,0.031,0.016,8,0.016,64,0.008,2.15,1.49,0.008,0.016,0.008,8,MIC (Candida albicans [22]): 0.008 µg/mL; MIC (Candida albicans [23]): 8 µg/mL; MIC (Candida albicans [24]): 0.008 µg/mL
